In data set [1] the test system is Hepatitis C virus. The data set can be described thus: Antiviral activity against Hepatitis C virus genotype 1b Con1 infected in human Huh-luc/neo-ET replicon cells assessed as reduction of replicon luciferase signal after 72 hrs by luciferase reporter assay. The class given is functional, organism-based, Hepacivirus hominis. In short, it runs like this: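 Replicon cells grown without G418, seeded at 5 × 10^3 per well, treated next day in duplicate with serial dilutions (DMSO control) at 37°C for 72 h. After a PBS wash, cells lysed in ice-cold passive lysis reagent and firefly luciferase RLU read as percent of compound-free control. EC50 by nonlinear regression of the dose-effect curve.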

In the next data set the test system is Hepatitis B virus. The data set can be described thus: Antiviral activity against Hepatitis B virus infected in human 2.2.15 cells assessed as reduction of […] after 72 hrs by southern DNA hybridization method. It is filed as functional, organism-based. To be noted: HepG2 2.2.15, 72 h. (In antiviral work, replicon cells carry a viral genome segment that copies itself.)

In data set [2] the test system is Human immunodeficiency virus 1. The data set can be described thus: Antiviral activity against Human immunodeficiency virus 1 3B virus infected in human MT2 cells assessed as inhibition of virus-induced cytopathic effect by colorimetry. It is filed as functional, organism-based. The method in brief:
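MT-2 cells, 1 × 10^3 per well in triplicate, infected with HIV-1 IIIB at 0.1 TCID50/cell and cultured with compounds. Viral CPE quantified by MTT colorimetry after 5 days to estimate EC50.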
(In general: Damage to the host cells serves as the signal in cytopathic effect assays.)

The test system of a further data set is MT2. The data set can be described thus: Cytotoxicity against human MT2 cells after 5 days by colorimetry. It is filed as cell-based. To be noted: MT2, 120 h. In short, it runs like this: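 Uninfected MT-2 cells coincubated with compounds for 5 days. Cytotoxicity by colorimetric quantitation.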
A short description of data set [3]: Cytotoxicity against human HuH7 cells by luminescence based cell viability assay. Set-up: species or system Huh-7. In short, it runs like this:
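Exponentially growing Huh-7 cells seeded at 1 × 10^4 per well and incubated with compounds for 3 days. Viability read by CellTiter-Glo luminescence, used for dark compounds that interfere with methylene blue absorbance at 595 nm. CC50 derived.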

In the next data set the test system is CCRF-CEM. The data set can be described thus: Mitochondrial DNA toxicity in human CEM cells. The class given is cell-based. In short, it runs like this: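 CEM cell lysates slot-blotted and hybridized with an mtDNA-specific probe, then reprobed with an Alu probe as internal control. Bands quantified by autoradiography and densitometry.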
In data set [4] the test system is Hepatitis C virus. The data set can be described thus: Antiviral activity against Hepatitis C virus genotype 1b Con1 infected in human Huh-luc/neo-ET replicon cells assessed as reduction of replicon luciferase signal after 72 hrs by luciferase reporter assay in presence of 0% fetal bovine serum. The class given is functional, organism-based, Hepacivirus hominis. In short, it runs like this: (§1)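 Huh-luc/neo-ET cells without G418, incubated with serially diluted compounds in medium containing 5%, 10%, 20% or 40% (vol/vol) FBS. Firefly luciferase read after 72 h. EC50 from dose-effect curves. The 0% value is a theoretical EC50 extrapolated from the plot of EC50 versus serum level. Means ± SD of three independent experiments.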

Data set [5] concerns Hepatitis C virus. The data set can be described thus: Antiviral activity against Hepatitis C virus genotype 1b Con1 infected in human Huh-luc/neo-ET replicon cells assessed as reduction of replicon luciferase signal after 72 hrs by luciferase reporter assay in presence of 5% fetal bovine serum. The class given is functional, organism-based, Hepacivirus hominis. The method in brief: as §1

Data set [6] deals with Hepatitis C virus. The data set can be described thus: Antiviral activity against Hepatitis C virus genotype 1b Con1 infected in human Huh-luc/neo-ET replicon cells assessed as reduction of replicon luciferase signal after 72 hrs by luciferase reporter assay in presence of 10% fetal bovine serum. The class given is functional, organism-based, Hepacivirus hominis. In short, it runs like this: as §1

In data set [7] the test system is Hepatitis C virus. The data set can be described thus: Antiviral activity against Hepatitis C virus genotype 1b Con1 infected in human Huh-luc/neo-ET replicon cells assessed as reduction of replicon luciferase signal after 72 hrs by luciferase reporter assay in presence of 20% fetal bovine serum. The class given is functional, organism-based, Hepacivirus hominis. In short, it runs like this: as §1

The subject of data set [8] is Hepatitis C virus. The data set can be described thus: Antiviral activity against Hepatitis C virus genotype 1b Con1 infected in human Huh-luc/neo-ET replicon cells assessed as reduction of replicon luciferase signal after 72 hrs by luciferase reporter assay in presence of 40% fetal bovine serum. It is filed as functional, organism-based, Hepacivirus hominis. The method in brief: as §1

The target of another data set is Cytochrome c (Homo sapiens, UniProt P99999). The data set can be described thus: Binding affinity to Cytochrome C.
Chain of Cytochrome c (P99999 whole entry): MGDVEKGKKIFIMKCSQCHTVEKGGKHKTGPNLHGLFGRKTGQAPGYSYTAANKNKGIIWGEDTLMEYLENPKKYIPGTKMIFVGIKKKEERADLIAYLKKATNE
Data set [9] is described as follows: Cytotoxicity against human Huh-7 cells by luminescence based cell viability assay.
Data set [10] has as its system Hepatitis C virus. The data set can be described thus: Antiviral activity against Hepatitis C virus genotype 2a JFH1 infected in human YSGR-JFH replicon cells assessed as inhibition of virus RNA level after 72 hrs by quantitative RT-PCR. It is filed as functional, organism-based, Hepacivirus hominis. The settings on record: subtype 2a JFH1, 72 h. The method in brief: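 YSGR-JFH genotype 2a subgenomic replicon cells (maintained with 400 μg/ml G418), 1 × 10^5 per well, incubated with DMSO, serially varied compound, or IFN-α-2a for 72 h. HCV RNA by qRT-PCR normalized to β-actin, as percent of mock-treated control. Mean ± SD of three independent experiments.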

Molecules are shown by their SMILES.

Usually EC50 stands for the concentration at which the effect is half-maximal. The CC50 is the concentration giving 50% cytotoxicity. The low end stands for harm at low concentration, the high end for better tolerance by the cells. For orientation: IC50 means the concentration that inhibits the measured activity by half. High values mean a need for much substance, low ones inhibition by little substance. Broadly, the Kd is a measure of binding affinity in units of concentration. A higher Kd goes with lower affinity. Regarding `O=C(O)c1ccc(-c2ccc(-c3c4nc(c(-c5ccc(-c6ccc(C(=O)O)cc6)cc5)c5ccc([nH]5)c(-c5ccc(-c6ccc(C(=O)O)cc6)cc5)c5ccc([nH]5)c(-c5ccc(-c6ccc(C(=O)O)cc6)cc5)c5nc3C=C5)C=C4)cc2)cc1`, the EC50 in the data set on Hepatitis C virus [1] is 0.877 µM; with Hepatitis B virus it was more than 10 µM; in data set [2], more than 25 µM; in the data set on Hepatitis C virus [4], 0.38 µM; with Hepatitis C virus [5], 0.633 µM; with Hepatitis C virus [6] it was 0.877 µM. Moreover, the EC50 in the data set on Hepatitis C virus [7] turned out to be 1.21 µM; in the data set with Hepatitis C virus [8], 1.48 µM. Moreover, the CC50 came out at 25 µM with MT2, 32.2 µM in [3] and 18.6 µM in data set [9]. Also, the IC50 in the data set on CCRF-CEM was 6 µM. On Cytochrome c, this compound showed an equilibrium dissociation constant (Kd) of 17 µM.
Consider `O=C(O)CNC(=O)c1ccc(-c2c3nc(c(-c4ccc(C(=O)NCC(=O)O)cc4)c4ccc([nH]4)c(-c4ccc(C(=O)NCC(=O)O)cc4)c4nc(c(-c5ccc(C(=O)NCC(=O)O)cc5)c5ccc2[nH]5)C=C4)C=C3)cc1`, for which the values for the EC50 (in the data set with Hepatitis C virus [1]; with Hepatitis B virus; in [2]) were 1.8 µM, more than 10 µM and more than 25 µM, respectively. The CC50 was 3.2 µM in the data set with MT2, more than 50 µM in data set [3] and 27 µM in data set [9]. Also, in the data set with CCRF-CEM, the IC50 amounted to 15 µM.
Regarding `COC(=O)[C@H](CC(=O)O)NC(=O)c1cc(C(=O)N[C@@H](CC(=O)O)C(=O)OC)cc(-c2ccc(-c3c4nc(c(-c5ccc(-c6cc(C(=O)N[C@@H](CC(=O)O)C(=O)OC)cc(C(=O)N[C@@H](CC(=O)O)C(=O)OC)c6)cc5)c5ccc([nH]5)c(-c5ccc(-c6cc(C(=O)N[C@@H](CC(=O)O)C(=O)OC)cc(C(=O)N[C@@H](CC(=O)O)C(=O)OC)c6)cc5)c5nc(c(-c6ccc(-c7cc(C(=O)N[C@@H](CC(=O)O)C(=O)OC)cc(C(=O)N[C@@H](CC(=O)O)C(=O)OC)c7)cc6)c6ccc3[nH]6)C=C5)C=C4)cc2)c1`, the EC50 in the data set with Hepatitis C virus [1] was 2.5 µM; in the data set on Hepatitis B virus, more than 10 µM; in [2] it was 4.1 µM. Also, the CC50 was more than 25 µM in the data set on MT2 and 12.5 µM in [3]. Besides, the IC50 in the data set with CCRF-CEM is 10 µM. In addition, the affinity on Cytochrome c, expressed as Kd, was 1.7 µM.
For `O=C(O)c1ccc(-c2c3nc(c(-c4ccc(C(=O)O)cc4)c4ccc([nH]4)c(-c4ccc(C(=O)O)cc4)c4ccc([nH]4)c(-c4ccc(C(=O)O)cc4)c4nc2C=C4)C=C3)cc1`, the EC50 is 0.243 µM in the data set with Hepatitis C virus [1]; more than 10 µM in the data set with Hepatitis B virus; more than 25 µM in data set [2]; 0.0482 µM with Hepatitis C virus [4]; 0.124 µM in the data set with Hepatitis C virus [5]; 0.243 µM with Hepatitis C virus [6]. Further, the EC50 in the data set on Hepatitis C virus [7] worked out at 0.513 µM; in the data set on Hepatitis C virus [8] it was 0.948 µM; in the data set with Hepatitis C virus [10], 1.9 µM. The values for the CC50 (in the data set with MT2; in data set [3]; in data set [9]) were more than 25 µM, more than 50 µM and more than 50 µM, respectively. In addition, the IC50 in the data set with CCRF-CEM was more than 50 µM. In addition, the Kd at Cytochrome c came to 0.95 µM.
Turning to `O=C(O)c1cccc(-c2ccc(-c3c4nc(c(-c5ccc(-c6cccc(C(=O)O)c6)cc5)c5ccc([nH]5)c(-c5ccc(-c6cccc(C(=O)O)c6)cc5)c5nc(c(-c6ccc(-c7cccc(C(=O)O)c7)cc6)c6ccc3[nH]6)C=C5)C=C4)cc2)c1`, the EC50 in the data set with Hepatitis C virus [1] is 0.764 µM; with Hepatitis B virus it was more than 20 µM; in data set [2] it was more than 25 µM. Also, the results for the half-maximal cytotoxic concentration (CC50) (in the data set on MT2; in data set [3]; in data set [9]) were more than 25 µM, 13 µM and 42.3 µM, respectively. For the same compound, 22 µM corresponded to half-maximal inhibition in the data set with CCRF-CEM (IC50).
In the case of `O=C(O)c1cc(C(=O)O)cc(-c2c3nc(c(-c4cc(C(=O)O)cc(C(=O)O)c4)c4ccc([nH]4)c(-c4cc(C(=O)O)cc(C(=O)O)c4)c4nc(c(-c5cc(C(=O)O)cc(C(=O)O)c5)c5ccc2[nH]5)C=C4)C=C3)c1`, the half-maximal effective concentration (EC50) with Hepatitis C virus [1] was 13.6 µM; in data set [2] it was more than 100 µM. The CC50 (in the data set with MT2; in data set [3]; in data set [9]) was more than 50 µM in each case. This compound also had an IC50 with CCRF-CEM of 25 µM.
Consider `O=C(O)CNC(=O)c1cc(C(=O)NCC(=O)O)cc(-c2ccc(-c3c4nc(c(-c5ccc(-c6cc(C(=O)NCC(=O)O)cc(C(=O)NCC(=O)O)c6)cc5)c5ccc([nH]5)c(-c5ccc(-c6cc(C(=O)NCC(=O)O)cc(C(=O)NCC(=O)O)c6)cc5)c5nc(c(-c6ccc(-c7cc(C(=O)NCC(=O)O)cc(C(=O)NCC(=O)O)c7)cc6)c6ccc3[nH]6)C=C5)C=C4)cc2)c1`, for which the concentration for a half-maximal effect (EC50) in the data set on Hepatitis C virus [1] is more than 12.5 µM; in the data set with Hepatitis B virus, more than 10 µM; in data set [2], 1.05 µM. Moreover, the CC50 is 15 µM with MT2, 12.5 µM in data set [3] and more than 50 µM in data set [9]. In addition, the midpoint of inhibition with CCRF-CEM, the IC50, lay at 12.5 µM.
For `O=C(O)CNC(=O)c1ccc(-c2ccc(-c3c4nc(c(-c5ccc(-c6ccc(C(=O)NCC(=O)O)cc6)cc5)c5ccc([nH]5)c(-c5ccc(-c6ccc(C(=O)NCC(=O)O)cc6)cc5)c5nc(c(-c6ccc(-c7ccc(C(=O)NCC(=O)O)cc7)cc6)c6ccc3[nH]6)C=C5)C=C4)cc2)cc1`, the values for the EC50 (in the data set with Hepatitis C virus [1]; with Hepatitis B virus; in data set [2]) were 0.148 µM, more than 20 µM and 1.5 µM, respectively. The cytotoxic concentration (CC50) in the data set on MT2 is 13 µM; in data set [3], more than 50 µM; in data set [9] it was more than 50 µM. Further, in the data set with CCRF-CEM, the IC50 was more than 50 µM.

The record behind these values is ChEMBL document CHEMBL1212775, “A novel class of meso-tetrakis-porphyrin derivatives exhibits potent activities against hepatitis C virus genotype 1b replicons in vitro” (Antimicrob Agents Chemother, 2010).
